Converted amounts (≈) assume the structure as drawn.

From ChEMBL document CHEMBL1126175, “Synthesis and antibacterial activity of new tetracyclic quinolone antibacterials” (J Med Chem, 1992) come the findings set out here.

In the first assay the test system is Escherichia coli. In words: In vitro antibacterial activity was measured against nalidixic acid resistant strain 1 from Escherichia coli KC-14. Format: functional. Summed up:
(§1)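 MIC by serial 2-fold agar dilution on Mueller–Hinton agar, inoculum about 10^6 CFU/mL. Plates were incubated 37 °C for 18 h. MIC was the lowest concentration preventing visible growth.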
The term MIC denotes the lowest concentration that inhibits growth of the organism. Low values mean greater potency, high ones weaker potency. As to `CCn1cc(C(=O)O)c(=O)c2ccc(C)nc21` [NALIDIXIC ACID], the minimal inhibitory concentration (MIC) is above 1600 µg/mL.
On the same count and under the same terms, the result for `O=C(O)c1c(=O)c2cc(F)c(N3CCC(O)C3)c3c2n2c(csc12)CO3` (stereo not given) reads above 3.13 µg/mL.

In another assay the test system is Escherichia coli. In words: In vitro antibacterial activity was measured against nalidixic acid resistant strain 2 from Escherichia coli KC-14. Format: functional. The procedure, abridged:
as §1
The compound `CCn1cc(C(=O)O)c(=O)c2ccc(C)nc21` [NALIDIXIC ACID] displayed an MIC above 1600 µg/mL.
Still for that read-out and setting: under `O=C(O)c1c(=O)c2cc(F)c(N3CCC(O)C3)c3c2n2c(csc12)CO3` (stereo not given) stands above 3.13 µg/mL.

The next assay concerns Escherichia coli. In words: In vitro antibacterial activity was measured against nalidixic acid resistant strain 3 from Escherichia coli KC-14. The class given is functional. The procedure, abridged:
as §1
For the compound `CCn1cc(C(=O)O)c(=O)c2ccc(C)nc21` [NALIDIXIC ACID], the MIC turned out to be 200 µg/mL (≈ 861 µM).
`O=C(O)c1c(=O)c2cc(F)c(N3CCC(O)C3)c3c2n2c(csc12)CO3` (stereo not given): the lowest concentration to inhibit growth (MIC) was 0.78 µg/mL (≈ 2.07 µM).

The next assay deals with Escherichia coli. In words: In vitro antibacterial activity was measured against nalidixic acid resistant strain 4 from Escherichia coli KC-14. Format: functional. Summed up:
as §1
For the compound `CCn1cc(C(=O)O)c(=O)c2ccc(C)nc21` [NALIDIXIC ACID], the minimum inhibitory concentration (MIC) amounted to 100 µg/mL (≈ 431 µM).
On the same count and under the same terms, under `O=C(O)c1c(=O)c2cc(F)c(N3CCC(O)C3)c3c2n2c(csc12)CO3` (stereo not given) stands 0.78 µg/mL (≈ 2.07 µM).

A further assay concerns Escherichia coli. In words: In vitro antibacterial activity was measured against nalidixic acid resistant strain 5 from Escherichia coli KC-14. Format: functional. The procedure, abridged:
as §1
`CCn1cc(C(=O)O)c(=O)c2ccc(C)nc21` [NALIDIXIC ACID] displayed an MIC of 100 µg/mL (≈ 431 µM).
On the same count and under the same terms, under `O=C(O)c1c(=O)c2cc(F)c(N3CCC(O)C3)c3c2n2c(csc12)CO3` (stereo not given) stands 0.78 µg/mL (≈ 2.07 µM).

The subject of the next assay is Escherichia coli. In words: In vitro antibacterial activity was measured against nalidixic acid resistant strain 6 from Escherichia coli KC-14. Format: functional. The procedure, abridged: as §1
Consider `CCn1cc(C(=O)O)c(=O)c2ccc(C)nc21` [NALIDIXIC ACID], for which the MIC was found to be 100 µg/mL (≈ 431 µM).
As for `O=C(O)c1c(=O)c2cc(F)c(N3CCC(O)C3)c3c2n2c(csc12)CO3` (stereo not given), it took 0.39 µg/mL (≈ 1.04 µM) to inhibit growth (MIC).

The test system of another assay is Escherichia coli. In words: In vitro antibacterial activity was measured against nalidixic acid resistant strain 7 from Escherichia coli KC-14. The class given is functional. Summed up: as §1
Turning to `CCn1cc(C(=O)O)c(=O)c2ccc(C)nc21` [NALIDIXIC ACID], the minimal inhibitory concentration (MIC) stood at 100 µg/mL (≈ 431 µM).
On the same count and under the same terms, under `O=C(O)c1c(=O)c2cc(F)c(N3CCC(O)C3)c3c2n2c(csc12)CO3` (stereo not given) stands 0.2 µg/mL (≈ 0.531 µM).

In a further assay the test system is Escherichia coli. Briefly: In vitro antibacterial activity against Escherichia coli KC-14, Ec(K), (gram-negative). Format: functional. Summed up: (§2)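 MIC by serial 2-fold agar dilution on Mueller–Hinton agar; inoculum about 10^6 CFU/mL; MIC taken as lowest concentration preventing visible growth after 18 h at 37 °C.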
In turn, `CCn1cc(C(=O)O)c(=O)c2cc(F)c(N3CCNCC3)cc21` [NORFLOXACIN] showed an MIC of 0.2 µg/mL (≈ 0.626 µM).
Same read-out and setting: the result for `O=C(O)c1c(=O)c2cc(F)c(N3CCCCC3)c3c2n2c(csc12)CO3` reads 3.13 µg/mL (≈ 8.36 µM); that for `O=C(O)c1c(=O)c2cc(F)c(N3CCSCC3)c3c2n2c(csc12)CO3`, 0.39 µg/mL (≈ 0.994 µM); that for `O=C(O)c1c(=O)c2cc(F)c(N3CCC(O)C3)c3c2n2c(csc12)CO3` (stereo not given), 0.05 µg/mL (≈ 0.133 µM).

A further assay deals with Enterococcus faecalis. Briefly: In vitro antibacterial activity against Enterococcus faecalis IID 682,[…],(gram-positive). Format: functional. Summed up:
as §2
Take `CCn1cc(C(=O)O)c(=O)c2cc(F)c(N3CCNCC3)cc21` [NORFLOXACIN]: the minimal inhibitory concentration (MIC) was determined as 1.56 µg/mL (≈ 4.89 µM).
On to `O=C(O)c1c(=O)c2cc(F)c(N3CCCCC3)c3c2n2c(csc12)CO3`, for which the minimal inhibitory concentration (MIC) is 1.56 µg/mL (≈ 4.17 µM).
The same measure, in the same setting: under `O=C(O)c1c(=O)c2cc(F)c(N3CCSCC3)c3c2n2c(csc12)CO3` stands 3.13 µg/mL (≈ 7.98 µM).
The same measure, in the same setting: the result for `O=C(O)c1c(=O)c2cc(F)c(N3CCC(O)C3)c3c2n2c(csc12)CO3` (stereo not given) reads 0.2 µg/mL (≈ 0.531 µM).

A further assay concerns Pseudomonas aeruginosa. In words: In vitro antibacterial activity against Pseudomonas aeruginosa IFO 3445,Pa(I),(gram-negative). The class given is functional. The procedure, abridged: as §2
Regarding `CCn1cc(C(=O)O)c(=O)c2cc(F)c(N3CCNCC3)cc21` [NORFLOXACIN], the minimum inhibitory concentration (MIC) was determined as 1.56 µg/mL (≈ 4.89 µM).
Turning to `O=C(O)c1c(=O)c2cc(F)c(N3CCCCC3)c3c2n2c(csc12)CO3`, the MIC is 12.5 µg/mL (≈ 33.4 µM).
On the same count and under the same terms, under `O=C(O)c1c(=O)c2cc(F)c(N3CCSCC3)c3c2n2c(csc12)CO3` stands 6.25 µg/mL (≈ 15.9 µM); under `O=C(O)c1c(=O)c2cc(F)c(N3CCC(O)C3)c3c2n2c(csc12)CO3` (stereo not given), 0.39 µg/mL (≈ 1.04 µM).

The next assay relates to Klebsiella pneumoniae. In words: In vitro antibacterial activity against klebsiella pneumoniae B54,Kp,(gram-negative). The class given is functional.
Compound `CCn1cc(C(=O)O)c(=O)c2cc(F)c(N3CCNCC3)cc21` [NORFLOXACIN] came in with a minimum inhibitory concentration (MIC) of 0.1 µg/mL (≈ 0.313 µM).
Same read-out and setting: under `O=C(O)c1c(=O)c2cc(F)c(N3CCCCC3)c3c2n2c(csc12)CO3` stands 1.56 µg/mL (≈ 4.17 µM); under `O=C(O)c1c(=O)c2cc(F)c(N3CCSCC3)c3c2n2c(csc12)CO3`, 0.39 µg/mL (≈ 0.994 µM).
Still for that read-out and setting: under `O=C(O)c1c(=O)c2cc(F)c(N3CCC(O)C3)c3c2n2c(csc12)CO3` (stereo not given) stands 0.05 µg/mL (≈ 0.133 µM).

The next assay relates to Staphylococcus aureus. In words: In vitro antibacterial activity against staphylococcus aureus IID 803,(gram-positive). Format: functional. Summed up: as §2
The compound `CCn1cc(C(=O)O)c(=O)c2cc(F)c(N3CCNCC3)cc21` [NORFLOXACIN] registered a minimal inhibitory concentration (MIC) of 1.56 µg/mL (≈ 4.89 µM).
Same read-out and setting: under `O=C(O)c1c(=O)c2cc(F)c(N3CCCCC3)c3c2n2c(csc12)CO3` stands 0.1 µg/mL (≈ 0.267 µM).
On the same count and under the same terms, the result for `O=C(O)c1c(=O)c2cc(F)c(N3CCSCC3)c3c2n2c(csc12)CO3` reads 0.05 µg/mL (≈ 0.127 µM); that for `O=C(O)c1c(=O)c2cc(F)c(N3CCC(O)C3)c3c2n2c(csc12)CO3` (stereo not given), 0.025 µg/mL (≈ 0.0664 µM).

The next assay concerns Staphylococcus epidermidis. Briefly: In vitro antibacterial activity against staphylococcus epidermidis IAM 1296, (gram-positive). The class given is functional. The procedure, abridged: as §2
On to `CCn1cc(C(=O)O)c(=O)c2cc(F)c(N3CCNCC3)cc21` [NORFLOXACIN], for which the MIC is 3.13 µg/mL (≈ 9.8 µM).
In turn, `O=C(O)c1c(=O)c2cc(F)c(N3CCCCC3)c3c2n2c(csc12)CO3` yielded a minimal inhibitory concentration (MIC) of 0.2 µg/mL (≈ 0.534 µM).
Same read-out and setting: the result for `O=C(O)c1c(=O)c2cc(F)c(N3CCSCC3)c3c2n2c(csc12)CO3` reads 0.1 µg/mL (≈ 0.255 µM); that for `O=C(O)c1c(=O)c2cc(F)c(N3CCC(O)C3)c3c2n2c(csc12)CO3` (stereo not given), 0.2 µg/mL (≈ 0.531 µM).

Another assay has as its system Pseudomonas aeruginosa. Briefly: In vitro antibacterial activity against Pseudomonas aeruginosa E-2,Pa(E),(gram-negative). The class given is functional. The procedure, abridged: as §2
Compound `CCn1cc(C(=O)O)c(=O)c2cc(F)c(N3CCNCC3)cc21` [NORFLOXACIN] showed a minimal inhibitory concentration (MIC) of 1.56 µg/mL (≈ 4.89 µM).
The same measure, in the same setting: the result for `O=C(O)c1c(=O)c2cc(F)c(N3CCCCC3)c3c2n2c(csc12)CO3` reads 6.25 µg/mL (≈ 16.7 µM); that for `O=C(O)c1c(=O)c2cc(F)c(N3CCSCC3)c3c2n2c(csc12)CO3`, 3.13 µg/mL (≈ 7.98 µM).
Same read-out and setting: under `O=C(O)c1c(=O)c2cc(F)c(N3CCC(O)C3)c3c2n2c(csc12)CO3` (stereo not given) stands 0.39 µg/mL (≈ 1.04 µM).

The subject of the next assay is Staphylococcus aureus. In words: In vitro antibacterial activity against staphylococcus aureus FDA 209P JC-1,Sa(F)(gram-positive). The class given is functional. Summed up: as §2
In the case of `CCn1cc(C(=O)O)c(=O)c2cc(F)c(N3CCNCC3)cc21` [NORFLOXACIN], the MIC amounted to 0.39 µg/mL (≈ 1.22 µM).
The same measure, in the same setting: the result for `O=C(O)c1c(=O)c2cc(F)c(N3CCCCC3)c3c2n2c(csc12)CO3` reads 0.1 µg/mL (≈ 0.267 µM); that for `O=C(O)c1c(=O)c2cc(F)c(N3CCSCC3)c3c2n2c(csc12)CO3`, 0.05 µg/mL (≈ 0.127 µM); that for `O=C(O)c1c(=O)c2cc(F)c(N3CCC(O)C3)c3c2n2c(csc12)CO3` (stereo not given), 0.025 µg/mL (≈ 0.0664 µM).

The subject of another assay is Escherichia coli. Briefly: In vitro antibacterial activity against Escherichia coli NIHJ JC-2,(gram-negative).
On to `CCn1cc(C(=O)O)c(=O)c2cc(F)c(N3CCNCC3)cc21` [NORFLOXACIN], for which it took 0.2 µg/mL (≈ 0.626 µM) to inhibit growth (MIC).
The same measure, in the same setting: the result for `O=C(O)c1c(=O)c2cc(F)c(N3CCCCC3)c3c2n2c(csc12)CO3` reads 0.78 µg/mL (≈ 2.08 µM); that for `O=C(O)c1c(=O)c2cc(F)c(N3CCSCC3)c3c2n2c(csc12)CO3`, 0.39 µg/mL (≈ 0.994 µM).
With `O=C(O)c1c(=O)c2cc(F)c(N3CCC(O)C3)c3c2n2c(csc12)CO3` (stereo not given), it took 0.05 µg/mL (≈ 0.133 µM) to inhibit growth (MIC).
